Source: ChEMBL document CHEMBL1132153, “Antitumor agents. 196. Substituted 2-thienyl-1,8-naphthyridin-4-ones: their synthesis, cytotoxicity, and inhibition of tubulin polymerization” (J Med Chem, 1999)

Columns and labels:
A549 = assay: In vitro cytotoxicity against A-549 human lung cancer cells; format: functional; settings: read-out: ED50 (the source's name)
In short: (§1)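 Panel of human tumor lines: KB nasopharyngeal epidermoid, A-549 lung, HCT-8 ileocecal, CAKI-1 renal, MCF-7 breast, SKMEL-2 melanoma. Growth measured by SRB assay and compared with untreated cells.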

CAKI-1 = assay: In vitro cytotoxicity against CAKI-1 human renal cancer cells; format: functional; settings: read-out: ED50 (the source's name); in short: as §1
KB [1] = assay: In vitro cytotoxicity against KB human epidermoid carcinoma of the nasopharynx; format: functional; settings: read-out: ED50 (the source's name); in short: as §1
MCF7 = assay: In vitro cytotoxicity against MCF-7 human breast cancer cells; format: functional; settings: read-out: ED50 (the source's name); in short: as §1
Tubulin [2] = biological target: T1, Tubulin (Bos taurus, UniProt Q6B856+Q862L2+Q862F3); assay: Concentration inhibiting tubulin polymerization (ITP); format: functional
Tubulin (Bos taurus) [3] = biological target: T2, Tubulin (Bos taurus) (UniProt Q6B856+Q862L2+Q862F3); assay: Concentration inhibiting [3H]-colchicine binding to tubulin; format: protein assay; settings: concentration not given here
In short: (§2)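 Inhibition of [³H]colchicine binding to electrophoretically homogeneous bovine brain tubulin (1 µM). [³H]colchicine and inhibitor each at 5 µM. Result given as % inhibition.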

HCT-8 = assay: In vitro cytotoxicity against HCT-8 human ileocecal cancer cells; format: functional; settings: read-out: ED50 (the source's name); in short: as §1
MDA-MB-435 = assay: In vitro growth inhibition of MDA-MB-435 breast cancer cell line.; format: functional; settings: Homo sapiens
MDA-N = assay: In vitro growth inhibition of MDA-N breast cancer cell line.; format: functional; settings: Homo sapiens
OVCAR-3 = assay: In vitro growth inhibition of OVCAR-3 ovarian cancer cell line.; format: functional; settings: Homo sapiens
NCI-H23 = assay: In vitro growth inhibition of NCI-H23 non small cell lung cancer cell line.; format: functional; settings: Homo sapiens
RXF 393 = assay: In vitro growth inhibition of RXF-393 renal cancer cell line.; format: functional; settings: Homo sapiens
SK-MEL-5 = assay: In vitro growth inhibition of SK-MEL-5 melanoma cell line.; format: functional; settings: Homo sapiens
SW-620 = assay: In vitro growth inhibition of SW-620 colon cancer cell line.; format: functional; settings: Homo sapiens
U-251 = assay: In vitro growth inhibition of U251 CNS cancer cell line.; format: functional; settings: Homo sapiens
PC-3 = assay: In vitro growth inhibition of PC-3 prostate cancer cell line.; format: functional; settings: Homo sapiens
HL-60 [4] = assay: In vitro growth inhibition of HL-60 (TB) leukemia cell line; format: functional; settings: Homo sapiens
In short: (§3)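 Human leukemia HL-60(TB) cells exposed to compound in vitro. The read-out is log GI50 in molar units, defined as the log concentration that reduced cell growth to 50% of the level in untreated controls.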

Tubulin [5] = biological target: T1, Tubulin; assay: Inhibition of tubulin polymerization (ITP); format: functional
In short: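 Polymerization of electrophoretically homogeneous bovine brain tubulin at 12 µM, run with a range of inhibitor concentrations. IC50 is the concentration inhibiting polymerization by 50%, reported ± SD.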

SK-MEL-2 [6] = assay: In vitro cytotoxicity against SKMEL-2 human melanoma cancer cells; format: functional; settings: read-out: ED50 (the source's name); in short: as §1
HL-60 [7] = assay: In vitro growth inhibition of HL-60 (TB) leukemia cell line.; format: functional; settings: Homo sapiens; in short: as §3
KB [8] = assay: In vitro cytotoxicity against KB-Vin cancer cell line; format: functional; settings: Homo sapiens, read-out: ED50 (the source's name)
SK-MEL-2 [9] = assay: In vitro cytotoxicity against SKMEL-2 human melanoma cancer; format: functional; settings: read-out: ED50 (the source's name); in short: as §1
Tubulin (Bos taurus) [10] = biological target: T2, Tubulin (Bos taurus); assay: Concentration inhibiting [3H]colchicine binding to tubulin, at a concentration of 5 uM; format: protein assay; in short: as §2
KB [11] = assay: In vitro cytotoxicity against KB-Vin cancer cell line.; format: functional; settings: Homo sapiens, read-out: ED50 (the source's name)

SMILES	EC50 (A549) [nM]	EC50 (CAKI-1) [nM]	EC50 (KB [1]) [nM]	EC50 (MCF7) [nM]	EC50 (HCT-8) [nM]	GI50 (MDA-MB-435) [nM]	GI50 (MDA-N) [nM]	GI50 (OVCAR-3) [nM]	GI50 (NCI-H23) [nM]	GI50 (RXF 393) [nM]	GI50 (SK-MEL-5) [nM]	GI50 (SW-620) [nM]	GI50 (U-251) [nM]	GI50 (PC-3) [nM]	IC50 (Tubulin [5]) [nM]	GI50 (HL-60 [7]) [nM]	further results
Cc1ccnc2nc(-c3csc4ccccc34)cc(O)c12	200	> 250	40	250													IC50 (Tubulin [2]): 1200 nM; inhibition (Tubulin (Bos taurus) [3]): 22%
Cc1ccc2c(O)cc(-c3ccsc3)nc2n1	> 6300		6300	> 3100	> 3100	490	363	5130	1860	3240	2570	1000	3890	3090	7000		GI50 (HL-60 [4]): 2190 nM
Cc1ccc2c(O)cc(-c3ccco3)nc2n1	> 10000	> 10000	> 10000	> 20000	> 10000										14000		EC50 (SK-MEL-2 [6]): > 10000 nM
Cc1ccc2c(O)cc(-c3ccc(C)s3)nc2n1						23.4	22.9	257	138	195	204	47.9	324	204	1700	77.6	
Cc1ccc2c(O)cc(-c3sccc3C)nc2n1						107	77.6	661	145	631	178	145	468	245	2800	174	
Cc1ccc2c(O)cc(-c3cccs3)nc2n1	> 6300		6300	> 1600		2000	1860	30900	4370	11200	6030	2950	17000	9330	6000	2690	EC50 (KB [8]): 9500 nM
Cc1ccc2c(O)cc(-c3sc(-c4ccccc4)cc3C)nc2n1						3550	3890	21400	6030	36300	3390	10000			14000	5500	
Cc1ccc2c(O)cc(-c3sc4ccccc4c3C)nc2n1						4790	17000	19500	19500	17000	14800	20000	38900	33100	13000	18600	
Cc1ccc2c(O)cc(-c3cccnc3)nc2n1	4600	5000	3000	1200	2100										7700		EC50 (KB [8]): 2500 nM; EC50 (SK-MEL-2 [9]): > 10000 nM
Cc1cnc2nc(-c3csc4ccccc34)cc(O)c2c1	56	134	27	125	57												EC50 (SK-MEL-2 [6]): 135 nM; IC50 (Tubulin [2]): 910 nM; inhibition (Tubulin (Bos taurus) [3]): 26%
Cc1ccc2c(O)cc(-c3cc4ccccc4s3)nc2n1						> 100000	> 100000	> 100000	> 100000	51300	> 100000	> 100000	> 100000	> 100000	> 40000	> 100000	
Cc1ccc2c(O)cc(-c3ccc(Br)s3)nc2n1	> 3100		800	> 800	> 800												EC50 (SK-MEL-2 [6]): > 10000 nM; IC50 (Tubulin [2]): 1500 nM; inhibition (Tubulin (Bos taurus) [10]): 19%; EC50 (KB [11]): 500 nM
Cc1cc(C)c2c(O)cc(-c3csc4ccccc34)nc2n1	300	> 500	120	500													IC50 (Tubulin [2]): 780 nM; inhibition (Tubulin (Bos taurus) [3]): 26%
Cc1ccc2c(O)cc(-c3ccc(Cl)s3)nc2n1						380	186	2040	1000	2040	380		1200	1580	1700	204	
Cc1ccc2c(O)cc(-c3csc4ccccc34)nc2n1						< 10	< 10	< 10	21.9	< 10	< 10	< 10				< 10	IC50 (Tubulin [2]): 370 nM; inhibition (Tubulin (Bos taurus) [10]): 65%
Cc1cnc2nc(-c3sccc3C)cc(O)c2c1	2500	> 5000	1300	1100	1000	324	676	3800		4470	2040	4170	9120	5370	3800		EC50 (KB [11]): 1900 nM
Cc1ccc2c(O)cc(-c3cc(C)sc3C)nc2n1						372	631	2820	1230	1910	661	1410	3470	2240	4800	1550	
Cc1cnc2nc(-c3ccc(C)s3)cc(O)c2c1	1300	1250	1100	1100	900										2700		EC50 (SK-MEL-2 [9]): > 2500 nM; EC50 (KB [11]): 1100 nM
